# Data taken from publication PMC3629956 (Molecular imaging and biology : MIB : the official …, 2012).
# Where a SMILES comes first, the peptide text is derived from it. Bridges are numbered along the chain shown (N, C = ends). The star is where a group is joined. DOTA = O=C(O)CN1CCN(CC(=O)O)CCN(CC(=O)*)CCN(CC(=O)O)CC1
# Key:
# [1] = system: U87MG human glioblastoma cells; assay: Cell efflux; type: cell-based; conditions: after 2 h efflux incubation
# In short: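 Cells seeded at 2.5×10^5/well 24 h ahead, then loaded with 370 kBq/well radiotracer for 2 h at 37°C to allow internalization. After two PBS washes, cells were kept in culture medium for 15, 30, 60 and 120 min, washed three times with PBS and detached with 0.25% trypsin/0.02% EDTA. Cell-bound activity was gamma counted and expressed as % of added dose after decay correction. Two experiments, triplicate wells.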
# in vivo = conditions: female, athymic nude, mouse, 7.4 MBq, total radioactivity
# Probe stability in PBS = type: physicochemical; conditions: PBS pH 7.4, 37°C, 3.7 MBq in 0.5 mL, HPLC
# In short: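 Radiolabeled peptide (3.7 MBq) was added to 0.5 mL PBS and held at 37°C for 1, 6 and 24 h. At each time an aliquot was taken and radiochemical purity was measured by radio-HPLC on a C18 reversed-phase column, with UV at 214/254 nm. Results are given as % intact tracer.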
# [2] = type: physicochemical; conditions: pH 7.4
smiles,measurement,setting,value
"NCCCC[C@@H]1NC(=O)[C@@H]2CCCN2C(=O)[C@H](CC(N)=O)NC(=O)[C@H](CO)NC(=O)[C@H](CC(N)=O)NC(=O)CNC(=O)[C@@H](NC(=O)CN2CCN(CC(=O)O)CCN(CC(=O)O)CCN(CC(=O)O)CC2)CSSC[C@@H](C(N)=O)NC(=O)[C@H](CO)NC1=O [^64Cu-DOTA-GX1, metal not drawn] ({DOTA}-CGNSNPKSC-NH2; disulfide 1-9; N-terminus and C-terminus assumed)",radioactivity still associated with the cells,[1],76%
same,tissue uptake at 24 h,in vivo; U87MG tumor uptake (biodistribution),6.46 ± 0.29 %ID/g
same,tissue uptake at 24 h,in vivo; liver uptake (biodistribution),5.03 ± 0.14 %ID/g
same,percentage of intact tracer in PBS,Probe stability in PBS; 6 h incubation,more than 95%
same,percentage of intact tracer in PBS,Probe stability in PBS; 24 h incubation,more than 91%
same,octanol/water partition coefficient (log P),[2],−2.42±0.003
